The values that follow come from ChEMBL document CHEMBL1141368, “Identification of a nonpeptidic and conformationally restricted bradykinin B1 receptor antagonist with anti-inflammatory activity” (J Med Chem, 2007).

The target of one data set is T1, B2 bradykinin receptor (Homo sapiens, UniProt P30411).
T1 sequence (P30411 whole entry): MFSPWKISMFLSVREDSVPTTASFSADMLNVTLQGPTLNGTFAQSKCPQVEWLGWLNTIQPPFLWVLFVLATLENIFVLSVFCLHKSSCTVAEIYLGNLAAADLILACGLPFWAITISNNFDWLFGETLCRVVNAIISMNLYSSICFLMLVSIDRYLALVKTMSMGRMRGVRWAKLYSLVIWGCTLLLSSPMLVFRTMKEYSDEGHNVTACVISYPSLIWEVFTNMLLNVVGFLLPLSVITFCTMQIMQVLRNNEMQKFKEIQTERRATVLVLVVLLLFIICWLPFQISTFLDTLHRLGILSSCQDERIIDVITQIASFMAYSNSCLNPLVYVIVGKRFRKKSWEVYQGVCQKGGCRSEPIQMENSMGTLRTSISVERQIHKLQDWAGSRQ
Put plainly: Displacement of [3H]bradykinin from human bradykinin B2 receptor expressed in CHO-K1 cells. Format: cell-based. In general terms: In a radioligand displacement assay an active substance lowers the binding of a labelled ligand.

Data set [1] concerns the target T2, B1 bradykinin receptor (Homo sapiens, UniProt P46663).
T2 sequence (P46663 whole entry): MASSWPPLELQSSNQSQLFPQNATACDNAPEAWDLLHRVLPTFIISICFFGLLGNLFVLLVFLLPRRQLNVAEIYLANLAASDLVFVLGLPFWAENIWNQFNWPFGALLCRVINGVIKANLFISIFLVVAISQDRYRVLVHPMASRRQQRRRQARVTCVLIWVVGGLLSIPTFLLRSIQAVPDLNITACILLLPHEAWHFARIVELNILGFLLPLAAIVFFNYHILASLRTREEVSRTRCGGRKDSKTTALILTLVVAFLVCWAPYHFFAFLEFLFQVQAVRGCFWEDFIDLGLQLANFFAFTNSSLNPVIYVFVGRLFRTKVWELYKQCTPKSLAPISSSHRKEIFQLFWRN
Put plainly: Antagonistic activity at human bradykinin B1 receptor expressed in CHO cells assessed as effect on DAK-mediated calcium mobilization. It counts as functional, cell-based. The method, boiled down: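 B1 receptor cDNA transfected into CHO cells; antagonist potency given as IC50 ± SEM with the number of determinations (n).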
A general note: Calcium flux is commonly read through the fluorescence of an indicator in the cells.

In data set [2] the target is T2, B1 bradykinin receptor. Put plainly: Displacement of [3H]DAK from human bradykinin B1 receptor expressed in CHO-D cells. It counts as cell-based.
The nature of data set [3]: Half life in rat at 10 mg/kg, sc. Format: ADME, organism-based. Further details: dose 10 mg/kg, route subcutaneous; call rule not given here. Conditions: in vivo.
A further data set deals with Plasma. The data set can be described thus: Fraction unbound in rat plasma. Format: ADME, cell-free.
The subject of data set [4] is Rattus norvegicus. The data set can be described thus: Reduction of exudates volume in rat reverse passive arthus model at 90 mg/kg, sc relative to control. Details: scale not given: the % may be the effect or the level left. As to conditions: route subcutaneous. Format: functional. The gist of the method: (§1)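 Reverse passive Arthus inflammation model in rats; drug given s.c. at 30, 60 or 90 mg/kg; exudate volume expressed relative to saline-treated animals and tested for statistical significance.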

Data set [5] relates to Rattus norvegicus. The data set can be described thus: Reduction of exudates volume in rat reverse passive arthus model at 60 mg/kg, sc relative to control. Format: functional. Details: scale not given: the % may be the effect or the level left. Conditions: route subcutaneous. The method, boiled down:
as §1

A short description of data set [6]: AUC (0-t) in rat at 10 mg/kg, sc. It counts as ADME, organism-based. Further details: dose 10 mg/kg, route subcutaneous. Conditions: plasma.
Data set [7] has as its system Rattus norvegicus. Put plainly: Reduction of exudates volume in rat reverse passive arthus model at 30 mg/kg, sc relative to control. Further details: scale not given: the % may be the effect or the level left. Format: functional. Conditions: route subcutaneous. The method, boiled down:
as §1

The nature of data set [8]: Mean residence time in rat at 1 mg/kg, iv. As to conditions: in vivo. Format: ADME, organism-based. Details: dose 1 mg/kg, route intravenous.
Data set [9] in a line: AUC (0-inf) in rat at 10 mg/kg, sc. Format: ADME, organism-based. Further details: time infinity, dose 10 mg/kg, route subcutaneous. As to conditions: plasma.
In data set [10] the test system is Rattus norvegicus. The data set can be described thus: Reduction of exudates volume in rat carrageenan-induced pleurisy model at 90 mg/kg, sc relative to control. As to conditions: route subcutaneous. Details: scale not given: the % may be the effect or the level left. It counts as functional.
Data set [11] is described as follows: Bioavailability in rat at 10 mg/kg, sc. Format: ADME, organism-based. Conditions: in vivo.
The nature of data set [12]: AUC (0-t) in rat at 1 mg/kg, iv. It counts as ADME, organism-based. Details: dose 1 mg/kg, route intravenous. As to conditions: plasma.
The nature of data set [13]: AUC (0-inf) in rat at 1 mg/kg, iv. Conditions: plasma. It counts as ADME, organism-based. Details: time infinity, dose 1 mg/kg, route intravenous.
A short description of data set [14]: Half life in rat at 1 mg/kg, iv. It counts as ADME, organism-based. Conditions: in vivo. Further details: dose 1 mg/kg, route intravenous.
The nature of data set [15]: Tmax in rat at 10 mg/kg, sc. Format: ADME, organism-based. Details: dose 10 mg/kg, route subcutaneous. As to conditions: in vivo.
Data set [16] deals with Rattus norvegicus. The data set can be described thus: Relevant drug concentration for 5-6 hrs in rat at 90 mg/kg, sc. Further details: dose 90 mg/kg, route subcutaneous. Conditions: in vivo. Format: ADME, organism-based.
Data set [17] in a line: Cmax in rat at 10 mg/kg, sc. It counts as ADME, organism-based. Details: dose 10 mg/kg, route subcutaneous. Conditions: in vivo.
A short description of data set [18]: Clearance in rat at 10 mg/kg, sc. It counts as ADME, organism-based. Conditions: in vivo. Further details: dose 10 mg/kg, route subcutaneous.
Data set [19] is described as follows: Volume of distribution in rat at 1 mg/kg, iv. It counts as ADME, organism-based. Further details: dose 1 mg/kg, route intravenous. Conditions: in vivo, read-out: Vss.
In data set [20] the test system is Rattus norvegicus. Put plainly: Reduction of edema formation in rat reverse passive arthus model at 3 mg/kg, po. Format: ADME, organism-based. Further details: dose 3 mg/kg, route oral. Conditions: in vivo.

On B2 bradykinin receptor, `O=C(C[C@@H](NS(=O)(=O)c1ccc2ccccc2c1)c1ccccc1)N[C@H]1CCOc2cc(CN3CCCCC3)ccc21` yielded a Ki greater than 20000 nM.

With `O=C(C[C@@H](NS(=O)(=O)c1ccc2ccccc2c1)c1ccccc1)NCc1ccc(CN2CCCCC2)cc1`, on B1 bradykinin receptor [1], the IC50 amounted to 447 nM. The Ki at B1 bradykinin receptor [2] was determined as 132 nM.

For `O=C(C[C@@H](NS(=O)(=O)c1ccc2ccccc2c1)c1ccccc1)N[C@@H]1CCOc2cc(CN3CCCCC3)ccc21`, the half-life in [3] was 2.2 h; in data set [14] it was 1.4 h. Besides, on B2 bradykinin receptor, the Ki was greater than 50000 nM. In the data set with Plasma, the Fu is 0.032. Further, the Activity was found to be 26% in the data set with Rattus norvegicus [4], 10% in the data set with Rattus norvegicus [5], 14% in the data set on Rattus norvegicus [7] and 22% in the data set with Rattus norvegicus [10]. The AUC(0-t) in data set [6] is 1960 ng·h/mL; in data set [12], 194 ng·h/mL. Also, in data set [8], the MRT amounted to 1.5 h. For the same compound, the figures for the AUC(0-inf) in data set [9] and in data set [13] were 2090 ng·h/mL and 201 ng·h/mL, respectively. The bioavailability in data set [11] was determined as 106%. Further, in [15], the Tmax came out at 0.4 h. The same compound gave a concentration in the data set with Rattus norvegicus [16] of 125 nM. Besides, the Cmax in data set [17] was found to be 825 ng/mL. This compound showed a CL/F in data set [18] of 79.6 mL/min/kg. For the same compound, the Vd in data set [19] was determined as 7.43 L/kg.

Turning to `O=C(CC(NS(=O)(=O)c1ccc2ccccc2c1)c1ccccc1)NCc1ccc(CN2CCCCC2)cc1` (racemic), at B1 bradykinin receptor [1], the IC50 worked out at 359 nM. Besides, the Ki on B2 bradykinin receptor came out at 56000 nM; at B1 bradykinin receptor [2], 382 nM.

As to `O=C(C[C@@H](NS(=O)(=O)c1ccc2ccccc2c1)c1ccccc1)NCCc1ccc(CN2CCCCC2)cc1`, the IC50 at B1 bradykinin receptor [1] stood at 540 nM.

In the case of `C[C@@H](NC(=O)C[C@@H](NS(=O)(=O)c1ccc2ccccc2c1)c1ccccc1)c1ccc(CN2CCCCC2)cc1`, the IC50 at B1 bradykinin receptor [1] came to 302 nM. Moreover, the affinity on B1 bradykinin receptor [2] corresponds to a Ki of 17 nM.

`O=C(C[C@@H](NS(=O)(=O)c1ccc2ccccc2c1)c1ccccc1)NC1CCc2cc(CCN3CCCCC3)ccc2C1` (stereo partly drawn): the half-maximal inhibitory concentration (IC50) on B1 bradykinin receptor [1] amounted to 325 nM.

With `CN1c2cc(CN3CCCCC3)ccc2[C@@H](NC(=O)C[C@@H](NS(=O)(=O)c2ccc3ccccc3c2)c2ccccc2)CS1(=O)=O`, the IC50 on B1 bradykinin receptor [1] is 10.7 nM. The Ki at B2 bradykinin receptor was 35000 nM; at B1 bradykinin receptor [2], 1.3 nM.

On to `CN1c2cc(CN3CCCCC3)ccc2[C@H](NC(=O)C[C@@H](NS(=O)(=O)c2ccc3ccccc3c2)c2ccccc2)CS1(=O)=O`, for which, at B1 bradykinin receptor [1], the IC50 turned out to be 14 nM. Moreover, the results for the Ki at B2 bradykinin receptor and at B1 bradykinin receptor [2] were 16000 nM and 15.8 nM, respectively.

As to `O=C(C[C@@H](NS(=O)(=O)c1ccc2ccccc2c1)c1ccccc1)N[C@@H]1CCc2cc(CN3CCCCC3)ccc21`, the IC50 at B1 bradykinin receptor [1] worked out at 5.6 nM. Also, the Ki on B2 bradykinin receptor came out at 49200 nM; on B1 bradykinin receptor [2], 1.6 nM.

For `O=C(C[C@@H](NS(=O)(=O)c1ccc2ccccc2c1)c1ccccc1)N[C@H]1CCc2cc(CN3CCCCC3)ccc21`, the IC50 at B1 bradykinin receptor [1] amounted to 183 nM. For the same compound, the Ki at B2 bradykinin receptor turned out to be 13300 nM; at B1 bradykinin receptor [2], 241 nM.

Consider `O=C(C[C@H](NS(=O)(=O)c1ccc2ccccc2c1)c1ccccc1)NCc1ccc(CN2CCCCC2)cc1`, for which the IC50 at B1 bradykinin receptor [1] is greater than 4000 nM.

As for `COc1ccc2c(c1)c(CC(=O)O)c(C)n2C(=O)c1ccc(Cl)cc1` [INDOMETHACIN], the Activity result in the data set on Rattus norvegicus [20] is “Not Active”.

What is called Ki is a measure of affinity in units of concentration, obtained from inhibition or displacement. For orientation: IC50 means the concentration needed to halve the response being measured. The term half-life denotes how long it takes for the measured level to halve. Broadly, the AUC(0-t) is the area under the concentration-time curve up to a stated or last time point. What is called MRT is a mean duration of stay, worked out from the concentration-time curve. What is called AUC(0-inf) is the area under the concentration-time curve extrapolated to infinity. The Tmax is the time from dosing to the highest level. As a reminder, the Cmax is the peak of the concentration-time curve. As a reminder, the CL/F is clearance divided by bioavailability, as obtained after extravascular dosing.
